Target: Translocator protein (Rattus norvegicus) (UniProt P16257)
Assay: Tissue (adrenal gland) concentration of radioactivity at 30 min post-injection into Albino male CD rats after pretreatment with cold PK 11195.
Type: functional, tissue-based
Conditions: not given
How it was run: (§1)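 Separate groups of five rats received tail-vein PK 11195 (1.4-1.6 mg; 5 mg/kg) in 30 µL DMSO:EtOH 1:1, or vehicle alone, immediately before iv radioligand (90-170 µCi in saline, 0.9-1 Ci/µmol). Rats were decapitated at 30 min and tissues gamma-counted; values are %I.D./g.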

Sequence of Translocator protein (Rattus norvegicus) (P16257 whole entry, looked up): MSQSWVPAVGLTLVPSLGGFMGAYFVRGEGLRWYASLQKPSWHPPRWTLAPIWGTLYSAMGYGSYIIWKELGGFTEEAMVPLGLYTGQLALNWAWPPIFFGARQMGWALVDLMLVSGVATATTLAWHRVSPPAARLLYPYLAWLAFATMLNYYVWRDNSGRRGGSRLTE

| SMILES | I.D./g [%] |
| --- | --- |
| CCC(C)N(C)C(=O)c1nc2ccccc2c(-c2ccccc2F)c1C (stereo not given) | < 0.78 |

Species: Rattus norvegicus
Assay: Tissue (testicle) distribution in Albino male CD rats after 5 minutes expressed as percent of injected dose per gram of organ.
Type: ADME, organism-based
Conditions: in vivo
How it was run: (§2)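 Male albino CD rats (225-250 g) received the 11C-labelled radioligand in saline by tail-vein injection. Three rats per time point were decapitated under light ether anaesthesia at 5, 15, 30, 60 or 90 min. Blood was collected heparinized and plasma separated by centrifugation. The pituitary was dissected from the brain. Lung, liver (three-lobe pieces) and right deltoid muscle were sampled, washed in cold saline, gamma-counted and weighed. Results are %I.D./g.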

| SMILES | I.D./g [%] |
| --- | --- |
| CCC(C)N(C)C(=O)c1nc2ccccc2c(-c2ccccc2F)c1C (stereo not given) | 0.04 |

Species: Rattus norvegicus
Assay: Tissue (liver) distribution in Albino male CD rats after 60 minutes expressed as percent of injected dose per gram of organ.
Type: ADME, organism-based
Conditions: in vivo, 1 h
How it was run: as §2

| SMILES | I.D./g [%] |
| --- | --- |
| CCC(C)N(C)C(=O)c1nc2ccccc2c(-c2ccccc2F)c1C (stereo not given) | 0.45 |

Species: Rattus norvegicus
Assay: Tissue (spleen) distribution in Albino male CD rats after 90 minutes expressed as percent of injected dose per gram of organ.
Type: ADME, organism-based
Conditions: in vivo, 1.5 h

| SMILES | I.D./g [%] |
| --- | --- |
| CCC(C)N(C)C(=O)c1nc2ccccc2c(-c2ccccc2F)c1C (stereo not given) | 0.71 |

Species: Rattus norvegicus
Assay: Tissue (kidney) distribution in Albino male CD rats after 60 minutes expressed as percent of injected dose per gram of organ.
Type: ADME, organism-based
Conditions: in vivo, 1 h
How it was run: (§3)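 Radioligand given in saline into tail vein of male albino CD rats (225-250 g); 100-200 µCi per animal, 1-2 Ci/µmol at injection depending on radioligand. Three rats per time point were decapitated under light ether anaesthesia. Blood, plasma, brain regions and washed organs were weighed and gamma-counted. Uptake is %I.D./g tissue, mean ± SD.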

| SMILES | I.D./g [%] |
| --- | --- |
| CCC(C)N(C)C(=O)c1nc2ccccc2c(-c2ccccc2F)c1C (stereo not given) | 0.51 |

Species: Rattus norvegicus
Assay: Tissue (lung) distribution in Albino male CD rats after 30 minutes expressed as percent of injected dose per gram of organ.
Type: ADME, organism-based
Conditions: in vivo, 0.5 h
How it was run: as §2

| SMILES | I.D./g [%] |
| --- | --- |
| CCC(C)N(C)C(=O)c1nc2ccccc2c(-c2ccccc2F)c1C (stereo not given) | 2.09 |

Species: Rattus norvegicus
Assay: Tissue (spleen) concentration of radioactivity at 30 min post-injection into Albino male CD rats with vehicle.
Type: ADME, organism-based
Conditions: in vivo, 0.5 h
How it was run: (§4)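 Blocking study in male albino CD rats, five per group. Immediately before the 11C radioligand (in saline, i.v. tail vein), rats received 30 µL tail-vein PK 11195 (5 mg/kg; 1.4-1.6 mg) in DMSO:EtOH 1:1, or vehicle. Rats were decapitated at 30 min. Tissues were dissected, washed, gamma-counted and weighed as in the biodistribution study. Results are %I.D./g.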

| SMILES | I.D./g [%] |
| --- | --- |
| CCC(C)N(C)C(=O)c1nc2ccccc2c(-c2ccccc2F)c1C (stereo not given) | 0.28 |

Species: Rattus norvegicus
Assay: Tissue (plasma) distribution in Albino male CD rats after 15 minutes expressed as percent of injected dose per gram of organ.
Type: ADME, organism-based
Conditions: in vivo, 0.25 h
How it was run: as §2

| SMILES | I.D./g [%] |
| --- | --- |
| CCC(C)N(C)C(=O)c1nc2ccccc2c(-c2ccccc2F)c1C (stereo not given) | 0.09 |

Species: Rattus norvegicus
Assay: Tissue (pituitary) distribution in Albino male CD rats after 60 minutes expressed as percent of injected dose per gram of organ.
Type: ADME, organism-based, Pituitary gland
Conditions: in vivo, 1 h
How it was run: as §2

| SMILES | I.D./g [%] |
| --- | --- |
| CCC(C)N(C)C(=O)c1nc2ccccc2c(-c2ccccc2F)c1C (stereo not given) | 0.14 |

Species: Rattus norvegicus
Assay: Tissue (blood) distribution in Albino male CD rats after 5 minutes expressed as percent of injected dose per gram of organ.
Type: ADME, organism-based
Conditions: in vivo
How it was run: as §3

| SMILES | I.D./g [%] |
| --- | --- |
| CCC(C)N(C)C(=O)c1nc2ccccc2c(-c2ccccc2F)c1C (stereo not given) | 0.11 |

Species: Rattus norvegicus
Assay: Tissue (cerebellum) distribution in Albino male CD rats after 15 minutes expressed as percent of injected dose per gram of organ.
Type: ADME, organism-based
Conditions: in vivo, 0.25 h
How it was run: as §3

| SMILES | I.D./g [%] |
| --- | --- |
| CCC(C)N(C)C(=O)c1nc2ccccc2c(-c2ccccc2F)c1C (stereo not given) | 0.11 |

Target: Translocator protein (Rattus norvegicus) (UniProt P16257)
Assay: Tissue (muscle) concentration of radioactivity at 30 min post-injection into Albino male CD rats after pretreatment with cold PK 11195.
Type: functional
Conditions: not given
How it was run: as §4

| SMILES | I.D./g [%] |
| --- | --- |
| CCC(C)N(C)C(=O)c1nc2ccccc2c(-c2ccccc2F)c1C (stereo not given) | < 0.03 |

Species: Rattus norvegicus
Assay: Tissue (kidney) distribution in Albino male CD rats after 5 minutes expressed as percent of injected dose per gram of organ.
Type: ADME, organism-based
Conditions: in vivo
How it was run: as §3

| SMILES | I.D./g [%] |
| --- | --- |
| CCC(C)N(C)C(=O)c1nc2ccccc2c(-c2ccccc2F)c1C (stereo not given) | 0.41 |

Species: Rattus norvegicus
Assay: Tissue (kidney) concentration of radioactivity at 30 min post-injection into Albino male CD rats with vehicle.
Type: ADME, organism-based
Conditions: in vivo, 0.5 h
How it was run: as §1

| SMILES | I.D./g [%] |
| --- | --- |
| CCC(C)N(C)C(=O)c1nc2ccccc2c(-c2ccccc2F)c1C (stereo not given) | 0.35 |

Species: Rattus norvegicus
Assay: Tissue (lung) distribution in Albino male CD rats after 5 minutes expressed as percent of injected dose per gram of organ.
Type: ADME, organism-based
Conditions: in vivo
How it was run: as §2

| SMILES | I.D./g [%] |
| --- | --- |
| CCC(C)N(C)C(=O)c1nc2ccccc2c(-c2ccccc2F)c1C (stereo not given) | 2.37 |

Species: Rattus norvegicus
Assay: Tissue (adrenal gland) distribution in Albino male CD rats after 5 minutes expressed as percent of injected dose per gram of organ.
Type: ADME, organism-based
Conditions: in vivo
How it was run: as §3

| SMILES | I.D./g [%] |
| --- | --- |
| CCC(C)N(C)C(=O)c1nc2ccccc2c(-c2ccccc2F)c1C (stereo not given) | 1.12 |

Species: Rattus norvegicus
Assay: Tissue (intestine) distribution in Albino male CD rats after 15 minutes expressed as percent of injected dose per gram of organ.
Type: ADME, organism-based
Conditions: in vivo, 0.25 h
How it was run: as §3

| SMILES | I.D./g [%] |
| --- | --- |
| CCC(C)N(C)C(=O)c1nc2ccccc2c(-c2ccccc2F)c1C (stereo not given) | 0.37 |

Species: Rattus norvegicus
Assay: Tissue (cerebellum) distribution in Albino male CD rats after 90 minutes expressed as percent of injected dose per gram of organ.
Type: ADME, organism-based
Conditions: in vivo, 1.5 h
How it was run: as §3

| SMILES | I.D./g [%] |
| --- | --- |
| CCC(C)N(C)C(=O)c1nc2ccccc2c(-c2ccccc2F)c1C (stereo not given) | 0.06 |

Species: Rattus norvegicus
Assay: Tissue (liver) distribution in Albino male CD rats after 15 minutes expressed as percent of injected dose per gram of organ.
Type: ADME, organism-based
Conditions: in vivo, 0.25 h
How it was run: as §3

| SMILES | I.D./g [%] |
| --- | --- |
| CCC(C)N(C)C(=O)c1nc2ccccc2c(-c2ccccc2F)c1C (stereo not given) | 0.69 |

Species: Rattus norvegicus
Assay: Tissue (testicle) distribution in Albino male CD rats after 30 minutes expressed as percent of injected dose per gram of organ.
Type: ADME, organism-based
Conditions: in vivo, 0.5 h
How it was run: as §2

| SMILES | I.D./g [%] |
| --- | --- |
| CCC(C)N(C)C(=O)c1nc2ccccc2c(-c2ccccc2F)c1C (stereo not given) | 0.09 |
